Source: ChEMBL document CHEMBL4261600 (Eur J Med Chem, 2018)
The source made the active and inactive calls.

Tests used:
[1] = molecular target: Serine/threonine-protein kinase 32A (Homo sapiens) (UniProt Q8WU08); assay: Binding affinity to wild-type human full length YANK1 (M1 to L396 residues) expressed in mammalian expression system assessed as remaining unbound target protein level at 1000 nM by Kinomescan method relative to control
Method in brief: (§1)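 Profiled in a KINOMEscan binding panel with the inhibitor at a single concentration of 1 μM. Binding to each kinase was read out as percent of control, relative to a DMSO control. Strong binders were defined as those with a percent control value below 1.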

[2] = AUC (0 to t) in beagle dog at 10 mg/kg, po by LC-MS/MS analysis; assay type: ADME, organism-based, Canis lupus familiaris; details: in vivo
Method in brief: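 Non-compartmental PK. Male SD rats 190-210 g, mice and beagle dogs acclimatized one week, fasted 12 h with water, split into iv and po groups (mice 48, rats 6, dogs 6). iv 3/3/2 mg/kg (mice/rats/dogs); po 10/20/10 mg/kg; vehicle DMSO in 5% glucose water. Blood at 2 or 5 to 720 min; plasma protein-precipitated with methanol, caffeine internal standard, LC-MS/MS.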

[3] = molecular target: MAP/microtubule affinity-regulating kinase 3 (Homo sapiens) (UniProt P27448); assay: Binding affinity to wild-type human full length MARK3 (M1 to L729 residues) expressed in bacterial expression system assessed as remaining unbound target protein level at 1000 nM by Kinomescan method relative to control
Method in brief: (§2)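 Single-point competition binding screen across a panel of 468 kinases and mutants, with the inhibitor at 1 μM. Binding is read out as percent of a DMSO control, and targets below 1 percent control were classed as strong binders.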

[4] = molecular target: Dual specificity mitogen-activated protein kinase kinase 1 (Homo sapiens) (UniProt Q02750); assay: Binding affinity to wild-type human full length MEK1 (M1 to V393 residues) expressed in mammalian expression system assessed as remaining unbound target protein level at 1000 nM by Kinomescan method relative to control; method in brief: as §2
[5] = molecular target: Cyclin-dependent kinase-like 3 (Homo sapiens) (UniProt Q8IVW4); assay: Binding affinity to wild-type human partial length CDKL3 (M1 to D327 residues) expressed in bacterial expression system assessed as remaining unbound target protein level at 1000 nM by Kinomescan method relative to control
[6] = molecular target: Dual specificity mitogen-activated protein kinase kinase 2 (Homo sapiens) (UniProt P36507); assay: Binding affinity to wild-type human full length MEK2 (M1 to V400 residues) expressed in mammalian expression system assessed as remaining unbound target protein level at 1000 nM by Kinomescan method relative to control
Method in brief: (§3)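 KINOMEscan competition binding profile across a panel of 468 kinases and mutants, with the inhibitor tested at a single concentration of 1 μM. Binding is reported as percent of control, meaning signal relative to a DMSO control.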

[7] = molecular target: Serine/threonine-protein kinase Sgk1 (Homo sapiens) (UniProt O00141); assay: Binding affinity to wild-type human partial length SGK (I60 to L431 residues) expressed in mammalian expression system assessed as remaining unbound target protein level at 1000 nM by Kinomescan method relative to control
[8] = molecular target: Cyclin-dependent kinase 9 (Homo sapiens, UniProt P50750); assay: Inhibition of CDK9 in human HL60 cells assessed as decrease in phosphorylation at Thr 186 residues up to 3 uM after 2 hrs by immunoblotting analysis; assay type: cell-based
[9] = molecular target: Serine/threonine-protein kinase tousled-like 1 (Homo sapiens) (UniProt Q9UKI8); assay: Binding affinity to wild-type human partial length TLK1 (K447 to A754 residues) expressed in bacterial expression system assessed as remaining unbound target protein level at 1000 nM by Kinomescan method relative to control
[10] = molecular target: Cyclin-dependent kinase 16 (Homo sapiens) (UniProt Q00536); assay: Binding affinity to wild-type human partial length PCTK1 (G160 to A474 residues) expressed in mammalian expression system assessed as remaining unbound target protein level at 1000 nM by Kinomescan method relative to control
Method in brief: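 KINOMEscan binding panel of 468 kinases/mutants. Inhibitor was tested at a single concentration of 1 μM. Binding is reported as percent of control, defined relative to a DMSO control.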

[11] = molecular target: Mitogen-activated protein kinase 11 (Homo sapiens) (UniProt Q15759); assay: Binding affinity to wild-type human full length p38-beta (M1 to Q364 residues) expressed in bacterial expression system assessed as remaining unbound target protein level at 1000 nM by Kinomescan method relative to control; method in brief: as §1
[12] = MRT (0 to t) in mouse at 3 mg/kg, iv by LC-MS/MS analysis; assay type: ADME, organism-based; details: in vivo
[13] = molecular target: Serine/threonine-protein kinase MARK2 (Homo sapiens) (UniProt Q7KZI7); assay: Binding affinity to wild-type human partial length MARK2 (M1 to R450 residues) expressed in bacterial expression system assessed as remaining unbound target protein level at 1000 nM by Kinomescan method relative to control
[14] = molecular target: Macrophage colony-stimulating factor 1 receptor (Homo sapiens) (UniProt P07333); assay: Binding affinity to wild-type human partial length CSF1R (I564 to S939 residues) expressed in bacterial expression system assessed as remaining unbound target protein level at 1000 nM by Kinomescan method relative to control
[15] = molecular target: Ribosomal protein S6 kinase alpha-3 (Homo sapiens) (UniProt P51812); assay: Binding affinity to wild-type human partial length N-terminal RSK2 kinase domain 1 (M1 to D394 residues) expressed in mammalian expression system assessed as remaining unbound target protein level at 1000 nM by Kinomescan method relative to control
[16] = molecular target: Serine/threonine-protein kinase DCLK2 (Homo sapiens) (UniProt Q8N568); assay: Binding affinity to wild-type human partial length DCAMKL2 (K273 to V664 residues) expressed in bacterial expression system assessed as remaining unbound target protein level at 1000 nM by Kinomescan method relative to control
[17] = test system: Receptor-type tyrosine-protein kinase FLT3 (Homo sapiens), P36888 [D835Y]; assay: Binding affinity to human partial length FLT3 D835Y mutant (Q580 to Y969 residues) expressed in bacterial expression system assessed as remaining unbound target protein level at 1000 nM by Kinomescan method relative to control
Method in brief: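 KINOMEscan competition-binding profiling across the panel of 468 kinases and mutants, with inhibitor tested at 1 μM. Binding is expressed as percent of control, with DMSO as the reference control.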

[18] = molecular target: Mitogen-activated protein kinase kinase kinase kinase 1 (Homo sapiens) (UniProt Q92918); assay: Binding affinity to wild-type human full length HPK1 (M1 to R799 residues) expressed in bacterial expression system assessed as remaining unbound target protein level at 1000 nM by Kinomescan method relative to control; method in brief: as §3
[19] = molecular target: High affinity nerve growth factor receptor (Homo sapiens) (UniProt P04629); assay: Binding affinity to wild-type human partial length TRKA (G475 to G790 residues) expressed in mammalian expression system assessed as remaining unbound target protein level at 1000 nM by Kinomescan method relative to control
[20] = molecular target: Cyclin-dependent kinase 7 (Homo sapiens) (UniProt P50613); assay: Inhibition of CDK7 in human HL60 cells assessed as decrease in RNA polymerase 2 phosphorylation at Ser 5 residues up to 3 uM after 2 hrs by immunoblotting analysis; assay type: cell-based

Chain of Serine/threonine-protein kinase 32A (Homo sapiens) (Q8WU08 whole entry, the tested form may be a part): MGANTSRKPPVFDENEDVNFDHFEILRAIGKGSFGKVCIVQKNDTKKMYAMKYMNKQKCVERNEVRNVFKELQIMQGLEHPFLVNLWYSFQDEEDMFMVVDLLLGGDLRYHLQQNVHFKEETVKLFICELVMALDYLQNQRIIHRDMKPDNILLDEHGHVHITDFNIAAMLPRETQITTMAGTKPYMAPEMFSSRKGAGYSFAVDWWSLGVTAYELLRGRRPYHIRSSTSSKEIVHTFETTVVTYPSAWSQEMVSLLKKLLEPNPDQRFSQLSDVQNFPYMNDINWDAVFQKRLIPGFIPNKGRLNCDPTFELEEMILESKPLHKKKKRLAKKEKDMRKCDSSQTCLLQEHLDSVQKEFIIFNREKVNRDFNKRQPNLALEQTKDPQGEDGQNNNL
Chain of Macrophage colony-stimulating factor 1 receptor (Homo sapiens) (P07333 whole entry, the tested form may be a part): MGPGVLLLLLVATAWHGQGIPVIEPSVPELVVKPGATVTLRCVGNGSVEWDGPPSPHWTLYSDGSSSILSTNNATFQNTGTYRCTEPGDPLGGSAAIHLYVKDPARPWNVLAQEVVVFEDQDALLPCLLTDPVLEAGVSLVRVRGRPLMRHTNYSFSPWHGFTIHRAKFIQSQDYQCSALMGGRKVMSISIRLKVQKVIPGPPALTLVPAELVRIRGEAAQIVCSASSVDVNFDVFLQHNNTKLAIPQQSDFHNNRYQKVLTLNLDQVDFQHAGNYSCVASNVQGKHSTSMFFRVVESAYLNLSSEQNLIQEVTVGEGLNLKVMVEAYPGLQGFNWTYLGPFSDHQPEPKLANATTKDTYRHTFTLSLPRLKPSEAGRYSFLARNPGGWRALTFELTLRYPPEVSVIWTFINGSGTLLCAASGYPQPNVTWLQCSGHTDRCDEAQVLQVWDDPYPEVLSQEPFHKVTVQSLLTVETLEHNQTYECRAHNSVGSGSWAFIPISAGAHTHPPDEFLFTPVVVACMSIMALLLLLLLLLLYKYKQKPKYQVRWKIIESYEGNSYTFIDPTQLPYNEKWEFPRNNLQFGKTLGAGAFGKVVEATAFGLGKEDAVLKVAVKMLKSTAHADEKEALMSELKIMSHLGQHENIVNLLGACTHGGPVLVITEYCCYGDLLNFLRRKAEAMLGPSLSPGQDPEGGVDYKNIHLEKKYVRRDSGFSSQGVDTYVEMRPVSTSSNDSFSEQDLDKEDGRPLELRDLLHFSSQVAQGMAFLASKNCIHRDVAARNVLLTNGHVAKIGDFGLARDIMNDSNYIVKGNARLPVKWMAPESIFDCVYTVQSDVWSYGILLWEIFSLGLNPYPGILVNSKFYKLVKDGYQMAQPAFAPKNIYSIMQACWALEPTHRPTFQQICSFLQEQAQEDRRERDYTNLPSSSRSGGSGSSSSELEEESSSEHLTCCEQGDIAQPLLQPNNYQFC
Chain of Mitogen-activated protein kinase kinase kinase kinase 1 (Homo sapiens) (Q92918 whole entry, looked up, the tested form may be a part): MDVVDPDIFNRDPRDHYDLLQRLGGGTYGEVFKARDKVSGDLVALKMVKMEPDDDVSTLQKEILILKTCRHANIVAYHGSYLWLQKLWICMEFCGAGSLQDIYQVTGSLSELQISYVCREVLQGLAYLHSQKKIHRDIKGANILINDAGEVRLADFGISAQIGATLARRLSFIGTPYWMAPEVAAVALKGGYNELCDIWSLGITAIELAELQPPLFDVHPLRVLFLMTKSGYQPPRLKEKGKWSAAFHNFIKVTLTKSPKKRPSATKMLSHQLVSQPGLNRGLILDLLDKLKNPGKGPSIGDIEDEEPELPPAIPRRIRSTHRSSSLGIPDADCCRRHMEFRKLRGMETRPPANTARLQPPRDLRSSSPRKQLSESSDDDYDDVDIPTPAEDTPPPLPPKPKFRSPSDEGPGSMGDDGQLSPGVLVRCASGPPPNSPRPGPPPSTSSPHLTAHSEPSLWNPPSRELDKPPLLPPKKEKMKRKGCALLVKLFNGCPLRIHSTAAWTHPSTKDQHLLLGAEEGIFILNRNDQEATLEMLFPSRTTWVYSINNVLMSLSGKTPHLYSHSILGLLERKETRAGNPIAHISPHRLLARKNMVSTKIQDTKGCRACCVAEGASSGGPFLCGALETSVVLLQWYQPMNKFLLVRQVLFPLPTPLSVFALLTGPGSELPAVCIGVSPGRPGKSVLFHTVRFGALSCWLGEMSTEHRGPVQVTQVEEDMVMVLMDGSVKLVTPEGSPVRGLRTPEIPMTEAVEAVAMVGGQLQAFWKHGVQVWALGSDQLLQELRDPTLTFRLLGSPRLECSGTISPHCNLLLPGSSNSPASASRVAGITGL
Chain of Cyclin-dependent kinase 9 (P50750 whole entry, the tested form may be a part): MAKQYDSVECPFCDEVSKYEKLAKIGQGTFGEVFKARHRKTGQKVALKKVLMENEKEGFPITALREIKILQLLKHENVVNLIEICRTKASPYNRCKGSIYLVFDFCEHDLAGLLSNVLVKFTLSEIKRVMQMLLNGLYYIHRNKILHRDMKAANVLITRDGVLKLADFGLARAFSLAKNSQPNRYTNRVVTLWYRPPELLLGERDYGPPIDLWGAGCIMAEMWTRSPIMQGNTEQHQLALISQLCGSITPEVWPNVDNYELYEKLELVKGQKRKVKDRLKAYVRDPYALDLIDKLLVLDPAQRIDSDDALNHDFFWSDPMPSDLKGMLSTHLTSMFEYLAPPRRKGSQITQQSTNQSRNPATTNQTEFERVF
Chain of High affinity nerve growth factor receptor (Homo sapiens) (P04629 33-796 limits assumed): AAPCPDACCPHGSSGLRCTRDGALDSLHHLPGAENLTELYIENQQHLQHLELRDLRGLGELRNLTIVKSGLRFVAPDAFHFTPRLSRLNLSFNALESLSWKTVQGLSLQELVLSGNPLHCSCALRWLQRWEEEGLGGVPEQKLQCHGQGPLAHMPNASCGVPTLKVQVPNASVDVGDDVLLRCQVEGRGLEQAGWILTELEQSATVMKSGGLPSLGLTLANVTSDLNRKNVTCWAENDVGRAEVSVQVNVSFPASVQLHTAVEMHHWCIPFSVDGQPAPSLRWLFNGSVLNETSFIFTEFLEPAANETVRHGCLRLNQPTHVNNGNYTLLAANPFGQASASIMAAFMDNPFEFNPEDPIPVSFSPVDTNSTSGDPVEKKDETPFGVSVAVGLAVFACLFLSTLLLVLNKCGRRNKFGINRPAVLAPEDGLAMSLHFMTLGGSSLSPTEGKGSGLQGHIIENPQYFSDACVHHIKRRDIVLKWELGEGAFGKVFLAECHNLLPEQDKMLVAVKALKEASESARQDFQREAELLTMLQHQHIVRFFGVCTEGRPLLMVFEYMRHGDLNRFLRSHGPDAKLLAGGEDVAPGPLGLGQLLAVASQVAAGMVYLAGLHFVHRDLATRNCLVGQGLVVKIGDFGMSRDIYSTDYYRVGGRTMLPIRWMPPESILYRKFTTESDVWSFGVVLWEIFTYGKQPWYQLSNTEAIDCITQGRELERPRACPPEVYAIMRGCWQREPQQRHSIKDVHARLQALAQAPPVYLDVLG
Chain of MAP/microtubule affinity-regulating kinase 3 (Homo sapiens) (P27448 whole entry, looked up, the tested form may be a part): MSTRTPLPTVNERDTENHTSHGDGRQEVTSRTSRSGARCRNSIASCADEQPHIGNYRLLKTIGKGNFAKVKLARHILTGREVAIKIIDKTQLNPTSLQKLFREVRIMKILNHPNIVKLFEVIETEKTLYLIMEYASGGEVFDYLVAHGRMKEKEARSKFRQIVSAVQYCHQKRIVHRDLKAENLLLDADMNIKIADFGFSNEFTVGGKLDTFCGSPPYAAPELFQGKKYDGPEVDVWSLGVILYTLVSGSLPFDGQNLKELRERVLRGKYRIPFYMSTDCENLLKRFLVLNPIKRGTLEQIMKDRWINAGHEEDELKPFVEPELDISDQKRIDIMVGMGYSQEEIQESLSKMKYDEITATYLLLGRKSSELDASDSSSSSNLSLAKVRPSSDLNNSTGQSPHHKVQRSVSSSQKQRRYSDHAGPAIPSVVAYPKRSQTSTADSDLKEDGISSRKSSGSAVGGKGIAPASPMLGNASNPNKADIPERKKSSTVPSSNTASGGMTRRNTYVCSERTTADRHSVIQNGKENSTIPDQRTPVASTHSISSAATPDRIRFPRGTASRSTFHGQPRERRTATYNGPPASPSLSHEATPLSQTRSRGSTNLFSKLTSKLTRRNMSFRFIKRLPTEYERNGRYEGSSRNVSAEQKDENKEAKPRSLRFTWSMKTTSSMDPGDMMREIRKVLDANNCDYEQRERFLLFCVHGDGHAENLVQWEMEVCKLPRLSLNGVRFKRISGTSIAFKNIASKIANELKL
Chain of Ribosomal protein S6 kinase alpha-3 (Homo sapiens) (P51812 whole entry, the tested form may be a part): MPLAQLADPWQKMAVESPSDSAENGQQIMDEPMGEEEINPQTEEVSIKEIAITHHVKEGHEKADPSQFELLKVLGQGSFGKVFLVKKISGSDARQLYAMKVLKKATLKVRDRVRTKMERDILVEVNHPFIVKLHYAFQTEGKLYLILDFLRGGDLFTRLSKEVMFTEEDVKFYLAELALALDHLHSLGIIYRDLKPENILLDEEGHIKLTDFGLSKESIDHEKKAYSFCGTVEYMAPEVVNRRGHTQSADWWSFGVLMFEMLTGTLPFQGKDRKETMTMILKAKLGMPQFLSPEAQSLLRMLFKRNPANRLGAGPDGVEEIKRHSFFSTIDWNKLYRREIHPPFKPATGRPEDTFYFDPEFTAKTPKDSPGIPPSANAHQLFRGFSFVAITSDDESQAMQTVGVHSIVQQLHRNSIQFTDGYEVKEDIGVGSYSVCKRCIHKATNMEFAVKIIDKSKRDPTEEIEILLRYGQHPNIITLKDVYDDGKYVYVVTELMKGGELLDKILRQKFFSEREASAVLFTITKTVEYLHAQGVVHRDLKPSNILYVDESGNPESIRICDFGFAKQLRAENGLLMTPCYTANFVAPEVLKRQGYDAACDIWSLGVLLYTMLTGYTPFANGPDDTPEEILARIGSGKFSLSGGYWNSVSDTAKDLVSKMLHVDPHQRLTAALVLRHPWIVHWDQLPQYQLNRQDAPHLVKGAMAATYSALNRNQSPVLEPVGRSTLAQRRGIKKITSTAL

Compound `COCCN[C@H]1CC[C@H](Nc2cc(-c3csc(NCC4(C#N)CCOCC4)n3)c(Cl)cn2)CC1` has an Activity [1] of 100%, an AUC(0-t) [2] of 3940 ng·h/mL and an Activity [3] of 100%. It also gave an Activity [4] of 100%, an Activity [5] of 83% and an Activity [6] of 95%. For the same compound, the Activity [7] was 70%, the inhibition [8] was “inactive” and the Activity [9] was 81%. For the same compound, the Activity [10] was 46%, the Activity [11] was 85% and the MRT last [12] was 1.25 h. The Activity [13] was 100%, the Activity [14] was 87% and the Activity [15] was 100%. The Activity [16] was 96%, the Activity [17] was 100% and the Activity [18] was 95%. The Activity [19] was 71% and the inhibition [20] was “inactive”.
